# What was measured:
# Type in all cases: functional
# BT-549 = test: Growth inhibition of human BT549 cells after 48 hrs by SRB assay; conditions: BT-549, 48 h
# How it was run: (§1)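 NCI-60 panel protocol with adherent lines. Cells were seeded at 5,000–40,000 cells/well, depending on doubling time, and pre-incubated 24 h at 37 °C, 5% CO₂. Time-zero plates were TCA-fixed at drug addition. Drugs were dissolved in DMSO and exposed for 48 h. Cells were fixed with cold TCA (final 10%) for 60 min at 4 °C, stained with 0.4% SRB in 1% acetic acid for 10 min, solubilized with 10 mM trizma base, and read at A515.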
# T47D = test: Growth inhibition of human T47D cells after 48 hrs by SRB assay
# How it was run: (§2)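 NCI 60-cell panel, five-dose format: cells plated at 5,000–40,000/well by doubling time, preincubated 24 h at 37 °C, 5% CO2; time-zero plates TCA-fixed. Compound dissolved in DMSO, five concentrations (0.01, 0.1, 1, 10, 100 µM) plus control, 48 h. Cells fixed with cold TCA, stained with 0.4% SRB in 1% acetic acid, bound dye solubilized in 10 mM trizma base, absorbance at 515 nm. GI50 taken from [(Ti–Tz)/(C–Tz)]×100 = 50.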
# PC-3 = test: Growth inhibition of human PC3 cells after 48 hrs by SRB assay; conditions: PC-3, 48 h; how it was run: as §1
# [1] = Growth inhibition of human Hs 578T cells after 48 hrs by SRB assay; how it was run: as §1
# MCF7 = test: Growth inhibition of human MCF7 cells after 48 hrs by SRB assay; conditions: MCF7, 48 h; how it was run: as §1
# M14 = test: Growth inhibition of human M14 cells after 48 hrs by SRB assay; conditions: M14, 48 h; how it was run: as §1
# K562 = test: Growth inhibition of human K562 cells after 48 hrs by SRB assay; conditions: K562, 48 h
# How it was run: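 Suspension leukemia lines were run in the NCI-60 SRB format. Cells were plated at 5,000–40,000 cells/well and pre-incubated 24 h at 37 °C, 5% CO₂, with time-zero plates fixed at drug addition. Drug exposure in DMSO-derived dilutions lasted 48 h. Settled cells were fixed with 80% TCA (final 16%), stained with 0.4% SRB, solubilized in 10 mM trizma base, and read at 515 nm. Percent growth was taken relative to the time-zero and control readings.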
# SR = test: Growth inhibition of human SR cells after 48 hrs by SRB assay; how it was run: as §2
# COLO 205 = test: Growth inhibition of human COLO205 cells after 48 hrs by SRB assay; conditions: COLO 205, 48 h; how it was run: as §1
# [2] = read-out: LC50 (the source's name)
compound,measurement,setting,value
COc1ccc(C2CC(c3nc4ccccc4[nH]3)=NN2c2ccccc2)cc1OC (configuration not stated),GI50,BT-549,10.3 µM
same,TGI,BT-549,69 µM
same,CC50,BT-549; [2],> 100 µM
same,GI50,T47D,3.09 µM
same,TGI,T47D,51.1 µM
same,CC50,T47D; [2],> 100 µM
same,GI50,PC-3,6.27 µM
same,TGI,PC-3,49 µM
same,CC50,PC-3; [2],> 100 µM
same,GI50,[1],6.18 µM
same,TGI,[1],41.2 µM
same,CC50,[1]; [2],> 100 µM
same,GI50,MCF7,2.41 µM
same,TGI,MCF7,15.3 µM
same,CC50,MCF7; [2],54.2 µM
same,GI50,M14,16.1 µM
same,TGI,M14,> 100 µM
same,CC50,M14; [2],> 100 µM
same,GI50,K562,> 100 µM
same,TGI,K562,> 100 µM
same,CC50,K562; [2],> 100 µM
same,GI50,SR,> 100 µM
same,TGI,SR,> 100 µM
same,CC50,SR; [2],> 100 µM
same,GI50,COLO 205,9.88 µM
same,TGI,COLO 205,33.2 µM
same,CC50,COLO 205; [2],> 100 µM
